Measurements from different studies.
Lines come from different studies, so protocols differ.
Cell line: HepG2
Observed: cell growth or viability

SMILES | method | tested at | time | inhibition
Cc1cc(Nc2ccc(C(=O)N/N=C/c3cccc(Oc4ccccc4)c3)cc2)c2cccc(O)c2n1 | MTT | 20 µM | – | 51.7%
CCOC(=O)c1c(C)ncn1CC(c1cn(C)c2ccc([N+](=O)[O-])cc12)c1cn(C)c2ccc([N+](=O)[O-])cc12 | MTS | 20 µM | 24 h | 10.2%
Cc1cc(Nc2ccc(C(=O)N/N=C/c3ccc[nH]3)cc2)c2cccc(O)c2n1 | MTT | 20 µM | – | 43.9%
CCCCCCCCCCCCCCCCOP(=O)([O-])OCC[N+](C)(C)C | MTS | 20 µM | 24 h | 37.9%
COc1ccc(/C=N/NC(=O)c2ccc(Nc3cc(C)nc4c(O)cccc34)cc2)cc1O | MTT | 20 µM | – | 34.6%
Cc1cc(=O)oc2ccc(-c3cc(-c4cccs4)nc(N)n3)c(O)c12 | MTT | 32 µg/mL | 72 h | 14%
O=C(CN1C(=O)/C(=C/c2cccs2)SC1=S)Nc1ccccc1 | MTT | 10 µM | – | 11.8%
Cc1cc(=O)oc2ccc(-c3cc(-c4ccc(Br)cc4)nc(N)n3)c(O)c12 | MTT | 2 µg/mL | 72 h | 0%
O=C(CN1C(=O)/C(=C/c2ccc(Cl)cc2Cl)SC1=S)Nc1ccccc1 | MTT | 10 µM | – | 8.03%
Cc1ccc(-c2cc(-c3ccc4oc(=O)cc(C)c4c3O)nc(N)n2)cc1 | MTT | 2 µg/mL | 72 h | 0%
O=C(CN1C(=O)/C(=C/c2ccc(Cl)cc2)SC1=S)Nc1ccccc1 | MTT | 10 µM | – | 21.2%
Cc1cc(=O)oc2ccc(-c3cc(-c4cccc(Cl)c4)nc(N)n3)c(O)c12 | MTT | 8 µg/mL | 72 h | 0%
Cc1cc(Nc2ccc(C(=O)N/N=C/C3CCCCC3)cc2)c2cccc(O)c2n1 | MTT | 20 µM | – | 45.4%
O=C(CN1C(=O)/C(=C/c2cccc(F)c2)SC1=S)Nc1ccccc1 | MTT | 10 µM | – | 7.27%
Cc1cc(Nc2ccc(C(=O)N/N=C/c3ccnc(Cl)c3)cc2)c2cccc(O)c2n1 | MTT | 20 µM | – | 42.4%
O=C(CN1C(=O)/C(=C/c2ccc(C(F)(F)F)cc2)SC1=S)Nc1ccccc1 | MTT | 10 µM | – | 11.2%
Cc1cccc(/C=N/NC(=O)c2ccc(Nc3cc(C)nc4c(O)cccc34)cc2)n1 | MTT | 20 µM | – | 45.4%
CCOc1ccc(/C=C2\SC(=S)N(CC(=O)Nc3ccccc3)C2=O)cc1 | MTT | 10 µM | – | 34.3%
